From ChEMBL document CHEMBL4732146, “Nitric oxide-donating and reactive oxygen species-responsive prochelators based on 8-hydroxyquinoline as anticancer agents” (Eur J Med Chem, 2021)
Calls of active or inactive are those of the source. The calls are words filed in the database; no cut-off is given here.

Assays:
[1] = Metal chelating activity assessed as compound-Cu2+ complex formation measured after 40 mins by calcein dye based fluorescence assay; details: dose 10-50 µM
Procedure, shortened: (§1)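 Calcein (10 µM) in 50 mM HEPES was quenched by 10 µM CuCl₂ (or FeCl₃ for the Fe³⁺ arm). Chelator was added from DMSO stock to a final 10 or 50 µM and incubated 40 min at room temperature. Recovery rate was calculated from fluorescence (λex 485 / λem 520 nm); n = 3.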

[2] = Metal chelating activity assessed as compound-Fe3+ complex formation measured after 40 mins by calcein dye based fluorescence assay; details: dose 10-50 µM; procedure, shortened: as §1
A549 [3] = test: Cytotoxicity against human A549 cells assessed as reduction in cell viability at 10 to 20 uM measured after 48 hrs by MTT assay; assay type: functional, cell-based; details: dose 10-20 µM
HeLa [4] = test: Cytotoxicity against human HeLa cells assessed as reduction in cell viability at 10 to 20 uM measured after 48 hrs by MTT assay; assay type: functional, cell-based; details: dose 10-20 µM
HepG2 [5] = test: Cytotoxicity against human HepG2 cells assessed as reduction in cell viability at 10 to 20 uM measured after 48 hrs by MTT assay; assay type: functional, cell-based; details: dose 10-20 µM
Procedure, shortened: (§2)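 MTT assay with 48 h compound exposure at 10 or 20 µM. Cells seeded 6 × 10⁴ per well and grown 24 h beforehand. MTT 4 h, DMSO solubilisation, A490 read. Percent cell death given as mean ± SD, n = 3.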

MCF7 [6] = test: Cytotoxicity against human MCF7 cells assessed as reduction in cell viability at 10 to 20 uM measured after 48 hrs by MTT assay; assay type: functional, cell-based; details: dose 10-20 µM; procedure, shortened: as §2
PANC-1 [7] = test: Cytotoxicity against human PANC-1 cells assessed as reduction in cell viability at 10 uM measured after 48 hrs by MTT assay; assay type: functional, cell-based; procedure, shortened: as §2
PANC-1 [8] = test: Cytotoxicity against human PANC-1 cells assessed as reduction in cell viability at 20 uM measured after 48 hrs by MTT assay relative to control; assay type: functional; procedure, shortened: as §2
[9] = Drug metabolism in human PANC-1 cells assessed as nitric oxide release at 10 uM measured after 8 hrs by Griess assay; assay type: ADME, cell-based; details: panc-1, 8 h
Procedure, shortened: (§3)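 Cells exposed 8 h to 10 µM compound. Nitrite measured by Griess reagent kit at 540 nm against a NaNO₂ calibration curve. Mean ± SD, n = 3.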

[10] = Drug metabolism in human SW1990 cells assessed as nitric oxide release at 10 uM measured after 8 hrs by Griess assay; assay type: ADME, cell-based; details: sw1990, 8 h; procedure, shortened: as §3
A549 [11] = test: Cytotoxicity against human A549 cells assessed as reduction in cell viability measured after 48 hrs by MTT assay; assay type: functional, cell-based; details: A549, 48 h
HeLa [12] = test: Cytotoxicity against human HeLa cells assessed as reduction in cell viability measured after 48 hrs by MTT assay; assay type: functional, cell-based
HepG2 [13] = test: Cytotoxicity against human HepG2 cells assessed as reduction in cell viability measured after 48 hrs by MTT assay; assay type: functional, cell-based; details: HepG2, 48 h
Procedure, shortened: (§4)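 Cells seeded 6 × 10⁴ per well, cultured 24 h at 37 °C under 5% CO₂, then exposed to compound for 48 h, with or without 50 µM CuCl₂ or FeCl₃ co-incubation. MTT added for 4 h at 37 °C, formazan dissolved in DMSO, A490 read. IC50 reported as mean (SD), n = 3.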

MCF7 [14] = test: Cytotoxicity against human MCF7 cells assessed as reduction in cell viability measured after 48 hrs by MTT assay; assay type: functional, cell-based; details: MCF7, 48 h; procedure, shortened: as §4
PANC-1 [15] = test: Cytotoxicity against human PANC-1 cells assessed as reduction in cell viability measured after 48 hrs by MTT assay; assay type: functional, cell-based; details: PANC-1, 48 h; procedure, shortened: as §4
HCT-116 [16] = test: Cytotoxicity against human HCT-116 cells assessed as reduction in cell viability measured after 48 hrs by MTT assay; assay type: functional, cell-based; details: HCT-116, 48 h; procedure, shortened: as §4
PC-3 [17] = test: Cytotoxicity against human PC-3 cells assessed as reduction in cell viability measured after 48 hrs by MTT assay; assay type: functional, cell-based; details: PC-3, 48 h; procedure, shortened: as §4
SW1990 [18] = test: Cytotoxicity against human SW1990 cells assessed as reduction in cell viability measured after 48 hrs by MTT assay; assay type: functional, cell-based; details: SW1990, 48 h; procedure, shortened: as §4
A549 [19] = test: Cytotoxicity against human A549 cells assessed as reduction in cell viability measured after 48 hrs in presence of CuCl2 by MTT assay; assay type: functional, cell-based; details: A549, 48 h
HeLa [20] = test: Cytotoxicity against human HeLa cells assessed as reduction in cell viability measured after 48 hrs in presence of CuCl2 by MTT assay; assay type: functional, cell-based
HepG2 [21] = test: Cytotoxicity against human HepG2 cells assessed as reduction in cell viability measured after 48 hrs in presence of CuCl2 by MTT assay; assay type: functional, cell-based; details: HepG2, 48 h; procedure, shortened: as §4
MCF7 [22] = test: Cytotoxicity against human MCF7 cells assessed as reduction in cell viability measured after 48 hrs in presence of CuCl2 by MTT assay; assay type: functional, cell-based; details: MCF7, 48 h; procedure, shortened: as §4
PANC-1 [23] = test: Cytotoxicity against human PANC-1 cells assessed as reduction in cell viability measured after 48 hrs in presence of CuCl2 by MTT assay; assay type: functional, cell-based; details: PANC-1, 48 h; procedure, shortened: as §4
HCT-116 [24] = test: Cytotoxicity against human HCT-116 cells assessed as reduction in cell viability measured after 48 hrs in presence of CuCl2 by MTT assay; assay type: functional, cell-based; details: HCT-116, 48 h; procedure, shortened: as §4
PC-3 [25] = test: Cytotoxicity against human PC-3 cells assessed as reduction in cell viability measured after 48 hrs in presence of CuCl2 by MTT assay; assay type: functional, cell-based; details: PC-3, 48 h; procedure, shortened: as §4
SW1990 [26] = test: Cytotoxicity against human SW1990 cells assessed as reduction in cell viability measured after 48 hrs in presence of CuCl2 by MTT assay; assay type: functional, cell-based; details: SW1990, 48 h; procedure, shortened: as §4
A549 [27] = test: Cytotoxicity against human A549 cells assessed as reduction in cell viability measured after 48 hrs in presence of FeCl3 by MTT assay; assay type: functional, cell-based; details: A549, 48 h
HeLa [28] = test: Cytotoxicity against human HeLa cells assessed as reduction in cell viability measured after 48 hrs in presence of FeCl3 by MTT assay; assay type: functional, cell-based
HepG2 [29] = test: Cytotoxicity against human HepG2 cells assessed as reduction in cell viability measured after 48 hrs in presence of FeCl3 by MTT assay; assay type: functional, cell-based; details: HepG2, 48 h; procedure, shortened: as §4
MCF7 [30] = test: Cytotoxicity against human MCF7 cells assessed as reduction in cell viability measured after 48 hrs in presence of FeCl3 by MTT assay; assay type: functional, cell-based; details: MCF7, 48 h; procedure, shortened: as §4
PANC-1 [31] = test: Cytotoxicity against human PANC-1 cells assessed as reduction in cell viability measured after 48 hrs in presence of FeCl3 by MTT assay; assay type: functional, cell-based; details: PANC-1, 48 h; procedure, shortened: as §4
HCT-116 [32] = test: Cytotoxicity against human HCT-116 cells assessed as reduction in cell viability measured after 48 hrs in presence of FeCl3 by MTT assay; assay type: functional, cell-based; details: HCT-116, 48 h; procedure, shortened: as §4
PC-3 [33] = test: Cytotoxicity against human PC-3 cells assessed as reduction in cell viability measured after 48 hrs in presence of FeCl3 by MTT assay; assay type: functional, cell-based; details: PC-3, 48 h; procedure, shortened: as §4
SW1990 [34] = test: Cytotoxicity against human SW1990 cells assessed as reduction in cell viability measured after 48 hrs in presence of FeCl3 by MTT assay; assay type: functional, cell-based; details: SW1990, 48 h; procedure, shortened: as §4
[35] = Cytotoxicity against human H6C7 cells assessed as reduction in cell viability measured after 48 hrs by MTT assay; assay type: cell-based; details: H6C7, 48 h; procedure, shortened: as §4
[36] = Cytotoxicity against human RWPE2 cells assessed as reduction in cell viability measured after 48 hrs by MTT assay; assay type: cell-based; details: RWPE2, 48 h; procedure, shortened: as §4
[37] = Stability of compound in pH 5 PBS buffer measured after 5 to 24 hrs by RP-HPLC analysis; assay type: physicochemical; details: time 5-24 hrs
Procedure, shortened: (§5)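 Compound (1 µM) stirred at 37 °C either in PBS (pH 5.0, 7.4 or 10.0) containing 5% DMSO or in DMEM with 10% FBS. Aliquots were analysed by RP-HPLC (0.1% TFA water/methanol gradient, 256 nm) for remaining intact compound, up to 24 h.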

[38] = Stability of compound in pH 7.4 PBS buffer measured after 5 to 24 hrs by RP-HPLC analysis; assay type: physicochemical; details: time 5-24 hrs; procedure, shortened: as §5
[39] = Stability of compound in pH 10 PBS buffer measured after 5 to 24 hrs by RP-HPLC analysis; assay type: physicochemical; details: time 5-24 hrs; procedure, shortened: as §5
[40] = Stability of compound in DMEM with 10% fetal bovine serum measured after 5 to 24 hrs by RP-HPLC analysis; assay type: cell-free; details: time 5-24 hrs; procedure, shortened: as §5

Row | Structure (SMILES) | Activity [1] | Activity [2] | Activity (A549 [3]) | Activity (HeLa [4]) | Activity (HepG2 [5]) | Activity (MCF7 [6]) | Activity (PANC-1 [7]) | Activity (PANC-1 [8]) | IC50 (PANC-1 [15]) | IC50 (SW1990 [18]) | IC50 (PANC-1 [23]) | IC50 (SW1990 [26]) | IC50 (PANC-1 [31]) | IC50 (SW1990 [34]) | IC50 [35] | IC50 [36] | further results
1 | O=C(/C=C/c1ccc2cccc(O)c2n1)NCCCOc1no[n+]([O-])c1S(=O)(=O)c1ccccc1 | Dose-dependent effect | Dose-dependent effect | Active | Active | Active | Active | Active | Active | – | – | – | – | – | – | – | – | –
2 | O=C(/C=C\c1ccc2cccc(O)c2n1)N1CCC(Oc2no[n+]([O-])c2S(=O)(=O)c2ccccc2)CC1 | Dose-dependent effect | Dose-dependent effect | Active | Active | Active | Active | Active | Active | – | – | – | – | – | – | – | – | –
3 | O=C(c1ccc2cccc(O)c2n1)N1CCC(Oc2no[n+]([O-])c2S(=O)(=O)c2ccccc2)CC1 | Dose-dependent effect | Dose-dependent effect | Active | Active | Active | Active | Active | 82.3% | 9.05 µM | 6.59 µM | 1.32 µM | 0.79 µM | 14.8 µM | 10.6 µM | 13.2 µM | 7.04 µM | Drug metabolism [9]: Metabolite_Detected; Drug metabolism [10]: Metabolite_Detected; IC50 (A549 [11]): 7.8 µM; IC50 (HeLa [12]): 33.9 µM; IC50 (HepG2 [13]): 14.6 µM; IC50 (MCF7 [14]): 15.4 µM; IC50 (HCT-116 [16]): 11.2 µM; IC50 (PC-3 [17]): 10.4 µM; IC50 (A549 [19]): 2.16 µM; IC50 (HeLa [20]): 9.77 µM; IC50 (HepG2 [21]): 4.05 µM; IC50 (MCF7 [22]): 3.07 µM; IC50 (HCT-116 [24]): 3.29 µM; IC50 (PC-3 [25]): 5.02 µM; IC50 (A549 [27]): 12.4 µM; IC50 (HeLa [28]): 37.9 µM; IC50 (HepG2 [29]): 19.9 µM; IC50 (MCF7 [30]): 17 µM; IC50 (HCT-116 [32]): 17.2 µM; IC50 (PC-3 [33]): 14.6 µM
4 | CC1(C)OB(c2ccc(COc3cccc4ccc(C(=O)N5CCC(Oc6no[n+]([O-])c6S(=O)(=O)c6ccccc6)CC5)nc34)cc2)OC1(C)C | – | – | – | – | – | – | – | – | 13.2 µM | 12.1 µM | 3.47 µM | 2.88 µM | 38.2 µM | 34.2 µM | 34.2 µM | 28.6 µM | Stabilty [37]: Stable; Stabilty [38]: Stable; Stabilty [39]: Stable; Stability [40]: Stable
5 | O=C(NCCOc1no[n+]([O-])c1S(=O)(=O)c1ccccc1)c1ccc2cccc(O)c2n1 | Dose-dependent effect | Dose-dependent effect | Active | Active | Active | Active | Active | Active | – | – | – | – | – | – | – | – | –
